# Measurements collected from several papers.
# Each line is one published result; the experiments were not run side by side.
# Target: Serine/threonine-protein kinase Nek6 (NEK6, Homo sapiens, UniProt Q9HC98)
Structure (SMILES),assay,conditions,remaining binding [%]
N[C@@H]1CCN(c2nccc(-c3cnn4ncccc34)n2)C1,binding,1 µM,100
Nc1ncc2c(n1)-c1c([nH]c3ccc(C#CC4CC4)cc13)CCCC2,"binding, competition with immobilised ligand",1 µM,90
CSc1cccnc1N1CCN(Cc2nc3ccccc3[nH]2)CC1,"cell-free assay, competition with immobilised ligand",1 µM,98
F[C@@H]1CCN(c2nccc(-c3cnn4ncccc34)n2)C1,binding,1 µM,100
CCC(=O)N[C@H]1CC[C@@H](C(=O)N(C)c2ccc(-c3nc4ccccc4o3)cc2)C1,"cell-free assay, competition with immobilised ligand",1 µM,85
C=CC(=O)N1CCC(C(=O)NCC(=O)N2CCN(c3nc(-c4cnc(N)nc4C(F)F)nc(N4CCOCC4)n3)CC2)CC1,"binding, competition with immobilised ligand",1 µM,95
COc1cnc(Nc2cccc(S(N)(=O)=O)c2)nc1N1CCN(c2ccccc2)CC1,"binding, competition with immobilised ligand",1 µM,100
CN(C)c1nccc(-c2cnc3ncccn23)n1,binding,1 µM,94
C[C@@H](c1cccc(C#N)c1)n1cc(Cl)cc(C(N)=O)c1=N,"cell-free assay, competition with immobilised ligand",1 µM,79
CN(c1nccc(-c2cnn3ncccc23)n1)C1CC1,binding,1 µM,100
O=C(NCC1CCOCC1)c1n[nH]cc1NC(=O)c1c(F)cccc1F,"binding, competition with immobilised ligand",1 µM,90
FC(F)(F)Oc1cccc(-c2cnc3ccc(-c4ccncc4)nn23)c1,"cell-free assay, competition with immobilised ligand",5 µM,85
CN(CCCC(F)(F)F)c1nccc(-c2cnn3ncccc23)n1,binding,1 µM,100
CS(=O)(=O)N1CCCC(NC(=O)[C@H](CCC2CCCCC2)NC(=O)c2ccc(CNC(=O)c3cnc4ccccn34)cc2)C1 (stereo partly shown),"cell-free assay, competition with immobilised ligand",0.1 µM,100
O=C(NCCCN1CCOCC1)c1ccc(Nc2nccc(-c3cc4ccccc4s3)n2)cc1,"binding, competition with immobilised ligand",1 µM,81
CCCOc1ccc([C@@H]2[C@@H](C(=O)O)[C@H](c3ccc4c(c3)OCO4)CN2CC(=O)Nc2c(CC)cccc2CC)cc1,"cell-free assay, competition with immobilised ligand",1 µM,92
O=C(c1ccc(Nc2nccc(-c3cc4ccccc4s3)n2)cc1)N1CCC(N2CCCC2)CC1,"binding, competition with immobilised ligand",1 µM,87
COc1cnc(Nc2cccc(S(N)(=O)=O)c2)nc1N1CCN(c2ccccc2)C(=O)C1,"binding, competition with immobilised ligand",1 µM,98
COc1ccc2c(O[C@@H]3C[C@H]4C(=O)N[C@]5(C(=O)O)CC5/C=C\CCCCC[C@H](NC(=O)OC5CCCC5)C(=O)N4C3)cc(-c3csc(NC(=O)C(C)C)n3)nc2c1C (stereo partly shown),"cell-free assay, competition with immobilised ligand",1 µM,98
C[C@H]1CCN(c2nccc(-c3cnn4ncccc34)n2)C1,binding,1 µM,100
Cc1cnc(Nc2ccc(C(=O)N3CCC(N4CCCC4)CC3)cc2)nc1-c1cc2ccccc2s1,"binding, competition with immobilised ligand",1 µM,10
CCc1ccccc1C(=O)Nc1n[nH]c2c(C)c(F)c(C3C(C#N)=C(C)N(C)C(C)=C3C#N)cc12,"cell-free assay, competition with immobilised ligand",1 µM,75
